These results are taken from PubChem BioAssay AID624400 (The Scripps Research Institute Molecular Screening Center, 2012).

As a reminder, the inhibition is the share of the control response that was lost under treatment.

In this test the test system is aryl hydrocarbon receptor (Cavia porcellus). Description: AHR ligand binders displacing [3H]TCDD, late-stage follow-up, counter-screen for AHR activator project, cell lysate, guinea pig liver cytosol, radiometric, set 2 (AID 624400). To be noted: [3H]TCDD binding, hydroxyapatite, at 10 µM, hits give high values. The essentials:
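material = guinea pig hepatic cytosol with AHR | doses = single nominal dose of 10 µM, 2% DMSO | replicates = triplicate | times = 1 h binding incubation at room temperature | benchmarks = TCDF (200 nM) for nonspecific binding | also added = 2 nM [3H]TCDD | measured by = scintillation counting of hydroxyapatite-bound [3H]TCDD after Tween 80 buffer washes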
(In general: The purpose of a counterscreen is to sort out artefacts and off-target activity.)

Molecules are shown by their SMILES.

`Cc1ccc(-c2cc(-c3cccc(F)c3)n[nH]2)c(O)c1`: the inhibition is 34.8%.
Then `Cc1ccc(-c2cc(-c3ccc(F)cc3)n[nH]2)c(O)c1`, with 19.8%; and `Cc1ccc(-c2cc(-c3ccc(Cl)cc3)n[nH]2)c(O)c1`, with 61.7%.
